Key:
[1] = system: human MDR1 (P-gp); experiment: Apparent permeability in LLC-PK1 cells expressing human MDR1; assay type: ADME, cell-based, Sus scrofa; details: pig, LLC-PK1
Procedure, shortened: (§1)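 LLC-PK1 cells expressing human MDR1, grown in M199 with 10% FBS on 96-well filters and used on day 4. Equilibrated 30 min in HBSS with 1 mM HEPES, then test compound at 5 µM. 1 µM verapamil served as P-gp substrate control. Transport in both directions measured in triplicate by LC/MS/MS or scintillation.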

[2] = target: T1, B1 bradykinin receptor (Homo sapiens, UniProt P46663); experiment: Displacement of [3H]des-Arg10 Leu9 kallidin from human bradykinin B1 receptor expressed in CHO cells; assay type: cell-based
T1 sequence (P46663 whole entry): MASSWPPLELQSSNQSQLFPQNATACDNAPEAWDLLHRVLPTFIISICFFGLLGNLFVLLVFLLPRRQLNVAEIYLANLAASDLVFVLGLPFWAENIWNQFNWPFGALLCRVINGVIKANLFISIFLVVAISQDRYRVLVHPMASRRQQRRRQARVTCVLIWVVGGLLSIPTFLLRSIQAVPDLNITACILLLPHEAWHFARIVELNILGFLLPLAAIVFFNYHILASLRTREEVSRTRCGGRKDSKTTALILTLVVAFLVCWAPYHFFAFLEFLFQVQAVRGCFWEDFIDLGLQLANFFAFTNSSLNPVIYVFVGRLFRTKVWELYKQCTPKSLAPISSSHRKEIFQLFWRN
Procedure, shortened: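 Membranes from CHO cells stably expressing human B1, used at 0.2 mg/mL protein in pH 7.4 HEPES/NaCl/KCl buffer with 100 nM enalaprilat, 140 µg/mL bacitracin and 0.1% BSA. Radioligand 0.2 nM [3H]des-arg10 leu9 kallidin, 2% DMSO final, incubated 60 min at 22 °C, then filtered and counted. Nonspecific binding defined with 1 µM des-arg10 kallidin. Ki values, at least two experiments averaged.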

[3] = system: LLC-PK1; experiment: Ratio of transport from basolateral to apical over apical to basolateral in LLC-PK1 cells expressing human MDR1; assay type: ADME, cell-based, Sus scrofa; details: pig; procedure, shortened: as §1
[4] = target: T2, B2 bradykinin receptor (Homo sapiens, UniProt P30411); experiment: Inhibition of human bradykinin B2 receptor
T2 sequence (P30411 whole entry): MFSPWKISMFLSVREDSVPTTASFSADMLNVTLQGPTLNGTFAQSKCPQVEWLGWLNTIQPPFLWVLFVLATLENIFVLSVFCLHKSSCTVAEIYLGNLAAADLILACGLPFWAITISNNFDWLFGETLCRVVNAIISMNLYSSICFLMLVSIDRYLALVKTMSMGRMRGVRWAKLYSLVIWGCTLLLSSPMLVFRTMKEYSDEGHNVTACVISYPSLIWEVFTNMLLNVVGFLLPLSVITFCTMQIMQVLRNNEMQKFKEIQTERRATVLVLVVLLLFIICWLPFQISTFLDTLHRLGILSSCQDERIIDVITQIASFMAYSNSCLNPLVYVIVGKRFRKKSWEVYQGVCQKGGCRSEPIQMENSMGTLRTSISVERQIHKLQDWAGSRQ
Procedure, shortened: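 Human B2 receptor expressed in CHO cells, membrane binding with 1 nM [3H]bradykinin, 2% DMSO final, 60 min at 22 °C, then filtered and counted. Nonspecific binding defined with 1 µM bradykinin. Ki reported.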

[5] = Lipophilicity, Log P of the compound; assay type: physicochemical; details: octanol/water
[6] = target: T1, B1 bradykinin receptor; experiment: Activity at human bradykinin B1 receptor assessed as inhibition of Des-arg kallidin-induced increase of cytosolic calcium in CHO cells by FLIPR; assay type: functional, cell-based
Procedure, shortened: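 CHO cells stably expressing human B1 receptor, seeded 25 000/well and grown overnight at 37 °C, then loaded 60 min at 37 °C with 4 µM fluo-3 AM and 1 mM probenecid. Antagonist added 2 min before 3 nM des-arg10 kallidin, run at 37 °C. At least eight concentrations per curve give IC50. At least two experiments averaged.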

[7] = Oral bioavailability in Sprague-Dawley rat at 10 mg/kg, po and 2 mg/kg, iv; assay type: ADME, organism-based; details: in vivo
Procedure, shortened: (§2)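 Sprague-Dawley rats, n = 3, dosed orally at 10 mg/kg and iv at 2 mg/kg. F% from oral versus iv exposure; half-life in hours, clearance in mL/min/kg.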

[8] = Half life in Sprague-Dawley rat at 10 mg/kg, po and 2 mg/kg, iv; assay type: ADME, organism-based; details: in vivo; procedure, shortened: as §2
[9] = Clearance in Sprague-Dawley rat at 10 mg/kg, po and 2 mg/kg, iv; assay type: ADME, organism-based; details: in vivo; procedure, shortened: as §2
[10] = Clearance in rhesus monkey at 3 mg/kg, po and 1 mg/kg, iv; assay type: ADME, organism-based, Macaca mulatta; details: in vivo
Procedure, shortened: (§3)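 Rhesus monkeys, n = 2, dosed orally at 3 mg/kg and iv at 1 mg/kg. F%, half-life in hours, clearance in mL/min/kg.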

[11] = Oral bioavailability in Mongrel dog at 3 mg/kg, po and 1 mg/kg, iv; assay type: ADME, organism-based, Canis lupus familiaris; details: in vivo
Procedure, shortened: (§4)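 Mongrel dogs, n = 2, dosed orally at 3 mg/kg and iv at 1 mg/kg. F%, half-life in hours, clearance in mL/min/kg.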

[12] = Stability in monkey liver microsomes; assay type: ADME, Macaca mulatta, Microsome; details: rhesus monkey
[13] = Stability in dog liver microsomes; assay type: ADME, Canis lupus familiaris, Microsome
[14] = Half life in Mongrel dog at 3 mg/kg, po and 1 mg/kg, iv; assay type: ADME, organism-based, Canis lupus familiaris; details: in vivo; procedure, shortened: as §4
[15] = system: Liver microsomes; experiment: Stability in rat liver microsomes; assay type: ADME, Microsome
[16] = Half life in rhesus monkey at 3 mg/kg, po and 1 mg/kg, iv; assay type: ADME, organism-based, Macaca mulatta; details: in vivo; procedure, shortened: as §3
[17] = Oral bioavailability in rhesus monkey at 3 mg/kg, po and 1 mg/kg, iv; assay type: ADME, organism-based, Macaca mulatta; details: in vivo; procedure, shortened: as §3
[18] = system: Liver microsomes; experiment: Stability in human liver microsomes; assay type: ADME, Microsome
[19] = Stability in rat hepatocytes; assay type: ADME, cell-based, Hepatocyte
[20] = Stability in human hepatocytes; assay type: ADME, cell-based, Hepatocyte
[21] = Clearance in Mongrel dog at 3 mg/kg, po and 1 mg/kg, iv; assay type: ADME, organism-based, Canis lupus familiaris; details: in vivo; procedure, shortened: as §4

Compound | Papp [1] | Ki [2] | Ratio [3] | IC50 [4] | bioavailability [7] | half-life [8] | clearance [9] | other results
COC(=O)c1ccccc1-c1ccc([C@@H](C)NC(=O)C2(NC(=O)C(F)(F)F)CC2)c(F)c1 | 34 ×10⁻⁶ cm/s | 10.3 nM | 2.2 | – | – | – | – | –
COC(=O)c1c(F)cccc1-c1ccc(CNC(=O)C2(NC(=O)C(F)Cl)CC2)c(F)c1 (centres undefined) | – | 2.8 nM | – | > 10000 nM | – | – | – | –
COC(=O)c1c(F)cccc1-c1ccc(CNC(=O)C2(NC(=O)C(F)F)CC2)c(F)c1 | 33 ×10⁻⁶ cm/s | 13.5 nM | 3.4 | > 10000 nM | – | – | – | logP [5]: 2.4
CCOC(=O)c1c(Cl)cccc1-c1ccc([C@@H](C)NC(=O)C2(NC(=O)C(F)(F)F)CC2)c(F)c1 | – | 1.35 nM | – | – | 45% | 1.1 h | 8.4 mL/min/kg | IC50 [6]: 9.1 nM
COC(=O)c1c(F)cccc1-c1ccc(CNC(=O)C2(NC(=O)CC(F)(F)F)CC2)c(F)c1 | 23 ×10⁻⁶ cm/s | 0.81 nM | 18.4 | > 10000 nM | – | – | – | logP [5]: 2.9
COC(=O)c1c(F)cccc1-c1ccc([C@H](C)NC(=O)C2(NC(=O)CC(F)(F)F)CC2)c(F)c1 | – | 22 nM | – | – | – | – | – | –
COC(=O)c1c(F)cccc1-c1ccc([C@@H](C)NC(=O)C2(NC(=O)CC(F)(F)F)CC2)c(F)c1 | 25 ×10⁻⁶ cm/s | 0.13 nM | 8.6 | – | 14% | 1.44 h | 25 mL/min/kg | –
C[C@@H](NC(=O)C1(NC(=O)C(F)(F)F)CC1)c1ccc(-c2cccc(Cl)c2-c2nnn(C)n2)cc1F | – | 0.66 nM | – | – | 50% | 0.7 h | 12 mL/min/kg | –
CCC(=O)c1c(Cl)cccc1-c1ccc([C@@H](C)NC(=O)C2(NC(=O)C(F)(F)F)CC2)c(F)c1 | 27 ×10⁻⁶ cm/s | 1.95 nM | 1.6 | – | – | – | – | –
COC(=O)c1c(F)cccc1-c1ccc(CNC(=O)C2(NC(C)=O)CC2)c(F)c1 | 24 ×10⁻⁶ cm/s | 11.6 nM | 6.3 | > 10000 nM | – | – | – | –
COC(=O)c1c(F)cccc1-c1ccc(CNC(=O)C2(NC(=O)C(C)(Cl)Cl)CC2)c(F)c1 | – | 119 nM | – | > 10000 nM | – | – | – | –
COC(=O)c1c(F)cccc1-c1ccc([C@@H](C)NC(=O)C2(NC(=O)C(F)F)CC2)c(F)c1 | 31 ×10⁻⁶ cm/s | 0.4 nM | 3.2 | – | – | – | – | –
COC(=O)c1c(F)cccc1-c1ccc([C@@H](C)NC(=O)C2(NC(=O)C(F)(F)F)CC2)c(F)c1 | 28 ×10⁻⁶ cm/s | 0.57 nM | 2.3 | – | 21% | 0.5 h | 42 mL/min/kg | clearance [10]: 28 mL/min/kg; bioavailability [11]: 5%; IC50 [6]: 1.9 nM; Stability [12]: Stable; Stability [13]: Stable; half-life [14]: 1.7 h; Stability [15]: Stable; half-life [16]: 2.2 h; bioavailability [17]: 2%; Stability [18]: Stable; Stability [19]: Stable; Stability [20]: Stable; clearance [21]: 21 mL/min/kg
COC(=O)c1c(F)cccc1-c1ccc(CNC(=O)C2(NC(=O)C(F)(F)C(F)(F)F)CC2)c(F)c1 | 31 ×10⁻⁶ cm/s | 2.95 nM | 2.2 | > 10000 nM | – | – | – | –
C[C@@H](NC(=O)C1(NC(=O)C(F)(F)F)CC1)c1ccc(-c2cccc(F)c2-c2nnn(C)n2)cc1F | – | 0.6 nM | – | – | 48% | 0.7 h | 11 mL/min/kg | IC50 [6]: 0.65 nM
COC(=O)c1c(F)cccc1-c1ccc(CNC(=O)C2(NC(=O)C(F)(F)F)CC2)c(F)c1 | 23 ×10⁻⁶ cm/s | 1.47 nM | 4.1 | > 10000 nM | – | – | – | logP [5]: 2.7
Cc1noc(-c2c(F)cccc2-c2ccc([C@@H](C)NC(=O)C3(NC(=O)C(F)(F)F)CC3)c(F)c2)n1 | 37 ×10⁻⁶ cm/s | 0.51 nM | 5.6 | – | 27% | 0.35 h | 28 mL/min/kg | clearance [10]: 15 mL/min/kg; bioavailability [11]: 35%; IC50 [6]: 0.89 nM; half-life [14]: 3.9 h; half-life [16]: 2.9 h; bioavailability [17]: 22%; clearance [21]: 6 mL/min/kg
C[C@@H](NC(=O)C1(NC(=O)C(F)(F)F)CC1)c1ccc(-c2cccc(F)c2C(F)(F)F)cc1F | 32 ×10⁻⁶ cm/s | 1.44 nM | 2 | – | 30% | 2.6 h | 10 mL/min/kg | IC50 [6]: 7.3 nM
COC(=O)c1c(F)cccc1-c1ccc(CNC(=O)C2(NC(=O)C(Cl)Cl)CC2)c(F)c1 | 21 ×10⁻⁶ cm/s | 0.54 nM | 2.8 | > 10000 nM | – | – | – | logP [5]: 2.8
COC(=O)c1c(F)cccc1-c1ccc([C@@H](C)NC(=O)C2(NC(C)=O)CC2)c(F)c1 | 21 ×10⁻⁶ cm/s | 0.93 nM | 8.6 | – | – | – | – | –
COC(=O)c1c(F)cccc1-c1ccc(CNC(=O)C2(NC(=O)C(F)(F)Cl)CC2)c(F)c1 | 29 ×10⁻⁶ cm/s | 2.5 nM | 2.8 | > 10000 nM | – | – | – | –
C[C@@H](NC(=O)C1(NC(=O)C(F)(F)F)CC1)c1ccc(-c2cccc(F)c2-c2nnnn2C)cc1F | 19 ×10⁻⁶ cm/s | 62.5 nM | 15.5 | – | – | – | – | –
COC(=O)c1c(F)cccc1-c1ccc([C@@H](C)NC(=O)C2(NC(=O)C(F)(F)Cl)CC2)c(F)c1 | 34 ×10⁻⁶ cm/s | 0.81 nM | 2.5 | – | – | – | – | –
